# Screening data as filed in PubChem BioAssay.
# This is a sample that favours compounds with a hit; in the whole collection about 2.5% have one here.
# Rce1 inhib: inhibitors of yeast Ras-converting enzyme; Q03530; yeast membranes, quenched prenylated peptide cleavage fluorescence; calls only; hit rate 0.27% among 290,000;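 active means fall in fluorescence gain of 50% or more versus controls, with final raw signal at or below 3038400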;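 further: plate controls were neutral control wells for no effect and wells lacking membranes for full effect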
# Target sequence (Q03530 whole entry, looked up): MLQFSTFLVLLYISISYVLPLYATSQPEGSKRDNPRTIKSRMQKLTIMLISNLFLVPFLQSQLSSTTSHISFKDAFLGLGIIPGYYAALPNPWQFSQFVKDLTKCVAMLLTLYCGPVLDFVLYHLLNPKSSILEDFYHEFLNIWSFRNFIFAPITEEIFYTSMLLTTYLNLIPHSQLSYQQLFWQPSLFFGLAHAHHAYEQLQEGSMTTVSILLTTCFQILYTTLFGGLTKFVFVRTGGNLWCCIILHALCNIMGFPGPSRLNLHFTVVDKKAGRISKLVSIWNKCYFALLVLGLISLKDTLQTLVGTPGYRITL
# MEKK2wt PB1 HTS: raises or lowers MEK5 binding to wildtype human MEKK2 PB1 domain. bead flow cytometry, Alexa488-MEK5 binding to MEKK2 WT; actives lie on both sides. binding response (% of control), % at 10 µM. hit rate 1.1% among 290,000. AID 1531; in the data active means binding response below about 67% or above about 130%
# MEKK3 PB1 HTS: raises or lowers MEK5 binding to the human MEKK3 PB1 domain | bead-based flow cytometry, Alexa488-MEK5 binding to MEKK3; actives lie on both sides; 0 = blocked by unlabeled MEK5, 100 = vehicle | binding response (% of control), % at 10 µM | AID 1529 | hit rate 1.4% among 290,000 | Q99759;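 active means binding response more than 3 SD above or below the average of its plate-row segment, actives on both sides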;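 further: Alexa488 bead fluorescence after subtracting the streptavidin-only scavenger bead signal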
# UCH37 inh: inhibitors of human deubiquitinating enzyme UCH37; inhibition, % (no concentration beside the values); hit rate 0.33% among 330,000; purified proteasome/UCH37, Ub-AMC cleavage fluorescence;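 active means mean inhibition over replicate wells above about 20%, limit read from the data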;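 further: 0% = compound-free wells with enzyme and 100% = wells lacking proteasome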
# Target sequence (Q9Y5K5 whole entry, looked up): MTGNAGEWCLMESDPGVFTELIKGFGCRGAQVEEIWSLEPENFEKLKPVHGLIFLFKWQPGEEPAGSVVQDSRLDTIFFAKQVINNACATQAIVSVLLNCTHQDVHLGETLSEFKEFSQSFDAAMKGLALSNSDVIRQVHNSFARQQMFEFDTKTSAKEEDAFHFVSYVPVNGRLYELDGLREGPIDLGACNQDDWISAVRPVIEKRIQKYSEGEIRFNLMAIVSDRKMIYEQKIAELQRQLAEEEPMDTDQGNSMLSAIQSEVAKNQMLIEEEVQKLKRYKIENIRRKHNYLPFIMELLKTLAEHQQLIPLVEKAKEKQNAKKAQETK
#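 system = Proteasome-associated human UCH37 deubiquitinase | amount = 0.15 nM proteasome as dispensed | medium = pH 7.4 Tris-HCl (50 mM) with ovalbumin, ATP-MgCl2, DTT | incubation = 30 min preincubation with enzyme, 25 min cleavage at room temperature | detection = AMC fluorescence 355/460 nm | read-out basis = percent inhibition | controls = no-proteasome and no-compound wells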
# T cell HTS: T cell immune modulators affecting CD8 T cell-vesicle binding | hit rate 0.068% among 330,000 | response (vesicle binding), % at 7 µM | 2C CD8+ T cell-vesicle binding, flow cytometry; active compounds read low;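 active means response, share of CD8 T cells binding vesicles, and their 90th percentile fluorescence all below set limits, cut at about 80% in these data, passing the limit was not always enough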;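 further: values below 100% mean blocked vesicle binding to the CD8+ T cells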
#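 Material: murine 2C transgenic CD8+ T lymphocytes / Also added: QL9-peptide-loaded Drosophila micro-vesicles bearing Ld, ICAM-1 and B7-1 / Schedule: binding step 1.5 h, 37 °C, antibody labelling 20 min, ice / Signal: flow cytometry, PE anti-B7-1 (FL2) versus Alexa647 anti-CD8 (FL8), PFA-fixed / Evaluation: percent CD8+ FL2 mean versus row control / Benchmarks: naked versus QL9-loaded vesicles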
# MEKK2mut PB1 HTS: signal of MEK5 binding to mutant human MEKK2 PB1 domain | bead flow cytometry, Alexa488-MEK5 binding to MEKK2 mutant | percent response, % at 10 µM | hit rate 0.35% among 290,000 | AID 1530; in the data active means percent response above about 24%, passing the limit was not always enough
# MEKK2wt confirm: raises or lowers MEK5 binding to wildtype human MEKK2, retest; shares compounds with MEKK3 PB1 HTS; bead flow cytometry, Alexa488-MEK5 binding to MEKK2 WT; actives lie on both sides; binding response (% of control), % at 10 µM; hit rate 2.4% among 5,900; AID 1892; in the data active means binding response below about 16% or above about 210%; inactive means in between
# MEKK2mut-MEK5: signal of MEK5 binding to mutant human MEKK2, retest | shares compounds with MEKK3 PB1 HTS | bead flow cytometry, Alexa488-MEK5 binding to MEKK2 mutant | percent response, % at 10 µM | hit rate 2% among 5,900 | AID 1893; in the data active means percent response mostly above about 71%, no sharp cut-off; inactive means mostly below about 38%;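 further: higher means compound restores mutant binding toward wildtype level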
# MEKK3 confirm: confirmation of inhibitors of MEK5 binding to human MEKK3. hit rate 1.8% among 5,900. shares compounds with MEKK3 PB1 HTS. binding response (% of control), % at 10 µM. bead flow cytometry, Alexa488-MEK5 binding to MEKK3; active compounds read low;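 active means binding response below 72% of control, or above a set upper limit, though filed actives all read lower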;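 further: 100% = DMSO only wells and 0% = binding blocked by excess unlabeled MEK5; lower values mean stronger disruption of MEK5 binding to MEKK3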
# Numbers without * were called inactive; i = inactive; nt = not tested or not shown; + = active, no number; ! = not confirmed by another sample; [ ] = another dose, or the depositor's remark.
SMILES,Rce1 inhib,MEKK2wt PB1 HTS,MEKK3 PB1 HTS,UCH37 inh,T cell HTS,MEKK2mut PB1 HTS,MEKK2wt confirm,MEKK2mut-MEK5,MEKK3 confirm
OCCNCc1ccc(OCc2ccc(Cl)cc2Cl)cc1,i,138*,101,1,178,27,124,6,98
O=C(Cn1cc(SCc2cccc(Cl)c2)c2ccccc21)N1CCOCC1,i,111,140*,3,565,1,101,-17,98
COc1ccccc1C(c1nnnn1CC1CCCO1)N1CCC(C(N)=O)CC1 (stereo not given),i,85,74*[inhibitor],8,500,-5,103,-3,99
CC(=NNC(=S)NC(C)C)c1ccc(-n2ccnc2)cc1,nt,nt,nt,6,nt,nt,nt,nt,nt
CC(=NNC(=O)c1cc(C)[nH]n1)c1ccncc1,nt,nt,nt,1,nt,nt,nt,nt,nt
CCOC(=O)NN=Cc1ccc(OCCSc2ccc(Cl)cc2)c(OC)c1,nt,nt,nt,2,nt,nt,nt,nt,nt
Cn1cc(S(=O)(=O)N2CCN(c3cccc(Cl)c3)CC2)c(=O)n(C)c1=O,nt,132,129*,-1,366,29,109,10,103
COC(=O)c1ccnc(/C=N/O)c1,i,85,80*[inhibitor],nt,377,-10,96,-6,102
CCN1CCN(CCNC(=O)c2ccc(/C=C3/Sc4ccccc4N(Cc4cccc(Cl)c4)C3=O)cc2)CC1,i,280*,111,-10,227,120*,234*,100*,116
C#CCOCCOCCOCCNc1nc(N2CCOCC2)nc(N2CCN(C(=O)[C@H]([C@@H](C)CC)n3cc([C@@H](N)CO)nn3)CC2)n1,i,106,107,3,555,8,nt,nt,nt
COc1ccc(CCNC(=O)CCc2cn(C)c3ccccc23)c(OC)c1OC,i,117,120,-1,266,27*,103,3,103
COCCn1nnnc1C(c1ccc(OC)cc1)N1CCN(c2ccccc2F)CC1 (stereo not given),i,118,122*,4,382,8,112,3,102
COc1ccc(S(=O)(=O)CC(O)CN2CCCC2=O)cc1 (stereo not given),i,95,98,1,800,-1,nt,nt,nt
COc1ccccc1C(C)=NNC(=S)NCc1ccccc1,nt,nt,nt,3,nt,nt,nt,nt,nt
CCOc1cc(C)c(Cl)cc1S(=O)(=O)NCc1ccc2c(c1)OCO2,i,88,81*[inhibitor],-3,190,-8,102,2,103
CN(N=Cc1ccco1)C1=NS(=O)(=O)c2ccccc21,nt,nt,nt,-255,nt,nt,nt,nt,nt
COc1cc(C)ccc1OCCCOc1c(Cl)cccc1Cl,i,106,133*,2,359,0,102,-2,102
CC(C)N(c1ccccc1)c1ccc(NC(=O)COC(=O)CCN2C(=O)c3cccc([N+](=O)[O-])c3C2=O)cc1,i,90,48*[inhibitor],6,234,-2,94,-7,93
CN(CC(=O)Nc1cccc2c1CCCC2)S(=O)(=O)c1ccccc1,i,88,80*[inhibitor],3,353,-4,99,6,100
O=C(NCCCN1CCCCCC1)c1ccc2c(Cl)c3c(nc2c1)CCCC3,i,160*,107,1,234,-1,172,47,105
O=C(/C=C\c1ccccc1OC(=O)c1ccccc1F)c1cc2ccccc2o1,i,103,135*,0,401,0,105,0,109
CCOC(=O)/C(=N\Nc1ccc(Cl)cc1)c1csc(Nc2ccccc2)n1,i,135*,109,nt,50,8,134,10,105
CCN(CC)CCOC(=O)c1ccc(NC(=O)CCCN2C(=O)S/C(=C/c3ccc(OC)cc3)C2=S)cc1,i,192*,106,10,0,44*,111,2,87
COc1ccccc1NCC(O)Cn1c2ccccc2c2ccccc21 (stereo not given),nt,99,99,-5,227,-2,nt,nt,nt
NC(N)=N/N=C/c1c(Cl)cccc1Cl,i,51,44*![inhibitor],nt,128,-13,102,-4,100
SMILES,Rce1 inhib,MEKK2wt PB1 HTS,MEKK3 PB1 HTS,UCH37 inh,T cell HTS,MEKK2mut PB1 HTS,MEKK2wt confirm,MEKK2mut-MEK5,MEKK3 confirm
N#CCCn1cc(C(=O)Nc2ccc([N+](=O)[O-])cc2)c(-c2cccs2)n1,nt,100,99,6,372,0,nt,nt,nt
c1csc(CNc2ccc3c(c2)OCCO3)c1,nt,98,131*,-7,385,-1,93,-6,94
CCN1C(=O)C(=c2sc3nc(=O)c(Cc4ccccc4)nn3c2=O)c2ccccc21,nt,nt,nt,4,nt,nt,nt,nt,nt
O=C(O)/C=C/C(=O)Nc1ccc(OC(F)F)cc1,i,109,107,3,394,3,nt,nt,nt
CCOC(=O)/C(N=Nc1c(C)n(C)n(-c2ccccc2)c1=O)=C(/O)c1ccccc1,i,82,77,-1,145,-20,nt,nt,nt
COc1cc(CNCc2cccs2)ccc1OCc1cccs1,i,-1.0*[inhibitor],2.0*[inhibitor],2,197,-27,122,12,102
CC1CCCN(CCOCCSc2ccccc2)C1 (stereo not given),i,103,133*,1,246,0,101,-11,95
O=C(COc1ccc(C=NNC(=O)c2ccncc2)cc1)Nc1ccc([N+](=O)[O-])cc1,nt,nt,nt,1,nt,nt,nt,nt,nt
CCC1C(=O)N=C(SCC(=O)Nc2ccc(S(N)(=O)=O)cc2)NC1=O (stereo not given),i,122,138*,5,439,1,100,-3,98
CC(Cn1nnc2ccccc21)=NNC(=O)c1cccc(Br)c1,nt,nt,nt,1,nt,nt,nt,nt,nt
Cc1onc(-c2ccccc2)c1-c1csc(NN=Cc2ccccc2Cl)n1,nt,nt,nt,-37,nt,nt,nt,nt,nt
CC1CN(c2ccc([N+](=O)[O-])c(NCCOc3ccc(Cl)cc3)c2)CC(C)N1 (stereo not given),i,222*,109,8,271,48*,163,31,103
CCOc1cccc(C(=O)Nc2ccc(N3CCCC3)cc2)c1,i,144*,107,0,194,9,113,5,104
COC(=O)C1CC(=NNS(=O)(=O)c2ccc(C)cc2)CS1 (stereo not given),nt,nt,nt,2,nt,nt,nt,nt,nt
O=c1c2ccccc2c(C=Nc2ccc(Cl)cn2)c(O)n1-c1cc(Cl)ccc1N1CCOCC1,i,2.0*[inhibitor],2.0*[inhibitor],0,424,-46,84,-5,97
N#Cc1c(-c2ccc(Cl)cc2)nc2n(c1=O)CCCS2,i,108,105,-2,430,8,nt,nt,nt
